From ChEMBL document CHEMBL4041482, “Synthesis, evaluation, and CoMFA study of fluoroquinophenoxazine derivatives as bacterial topoisomerase IA inhibitors” (Eur J Med Chem, 2017)
≈ marks a conversion by molar mass, not a printed value.

Legend:
[1] = test system: Escherichia coli; test: Antibacterial activity against Escherichia coli BAS3023 harboring imp mutant by microdilution method; format: functional
Method in brief: (§1)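 MICs determined by standard broth microdilution in cation-adjusted Mueller-Hinton Broth; E. coli BAS3023 carries an imp mutation conferring membrane permeability to small molecules, MG1655 K12 is wild type.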

[2] = test system: Bacillus spizizenii; test: Antibacterial activity against Bacillus subtilis ATCC 6633 by microdilution method; format: functional
Method in brief: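 Broth microdilution per standard protocol in cation-adjusted Mueller-Hinton broth; MIC taken as lowest inhibiting concentration.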

[3] = Inhibition of recombinant Escherichia coli topoisomerase 1a expressed in Escherichia coli assessed as reduction in enzyme-mediated relaxation of supercoiled pBAD/Thio DNA preincubated with enzyme followed by substrate addition measured after 30 mins by ethidium bromide staining based agarose gel electrophoresis method
[4] = test system: Escherichia coli; test: Antibacterial activity against Escherichia coli K12 MG1655 by microdilution method; format: functional; conditions: K-12 substr. MG1655; method in brief: as §1
[5] = test system: Vero; test: Cytotoxicity against African green monkey Vero cells assessed as reduction in cell viability after 72 hrs by MTS assay; format: cell-based; conditions: Chlorocebus sabaeus
[6] = test system: Mycobacterium tuberculosis; test: Antimycobacterial activity against Mycobacterium tuberculosis H37Rv after 7 days by microplate alamar blue assay; format: functional; conditions: 168 h
[7] = Inhibition of recombinant Escherichia coli DNA gyrase expressed in Escherichia coli assessed as reduction in enzyme-mediated supercoiling of relaxed circular DNA preincubated with enzyme followed by substrate addition measured after 30 mins by agarose gel electrophoresis method
[8] = Inhibition of human topoisomerase type 1B assessed as reduction in enzyme-mediated relaxation of supercoiled pBAD/Thio DNA after 30 mins by agarose gel electrophoresis method
Method in brief: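 Human topoisomerase I, 0.5 U, in manufacturer's reaction buffer; enzyme mixed with compound before 200 ng supercoiled pBAD/Thio plasmid added, 20 μL final. 37 °C for 30 minutes; stopped with SDS/bromophenol blue/glycerol buffer; agarose gel electrophoresis read-out.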

[9] = target: DNA topoisomerase 2-alpha (Homo sapiens, UniProt P11388); test: Inhibition of human topoisomerase-2alpha assessed as reduction in enzyme-mediated decatenation using kinetoplast DNA as substrate after 15 mins by ethidium bromide staining based agarose gel electrophoresis method
[10] = Solubility in DMSO-d6 solvent by 1H NMR method; format: physicochemical
[11] = Stability of the compound in DMSO-d6 solvent after several weeks by 1H NMR method; format: physicochemical
[12] = Inhibition of recombinant Escherichia coli topoisomerase 1a expressed in Escherichia coli assessed as reduction in enzyme-mediated relaxation of supercoiled pBAD/Thio DNA preincubated with enzyme followed by substrate addition measured after 30 mins by high-throughput screening assay
[13] = Stability of the compound in DMSO-d6 solvent after several weeks by HPLC method; format: physicochemical
[14] = Selectivity index, ratio of IC50 for African green monkey Vero cells to MIC for Mycobacterium tuberculosis H37Rv; format: toxicity
Method in brief: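 SI computed as cytotoxic IC50 against Vero cells divided by MIC against M. tuberculosis; Mtb MIC from modified microplate Alamar blue assay.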

Sequence of DNA topoisomerase 2-alpha (P11388 whole entry): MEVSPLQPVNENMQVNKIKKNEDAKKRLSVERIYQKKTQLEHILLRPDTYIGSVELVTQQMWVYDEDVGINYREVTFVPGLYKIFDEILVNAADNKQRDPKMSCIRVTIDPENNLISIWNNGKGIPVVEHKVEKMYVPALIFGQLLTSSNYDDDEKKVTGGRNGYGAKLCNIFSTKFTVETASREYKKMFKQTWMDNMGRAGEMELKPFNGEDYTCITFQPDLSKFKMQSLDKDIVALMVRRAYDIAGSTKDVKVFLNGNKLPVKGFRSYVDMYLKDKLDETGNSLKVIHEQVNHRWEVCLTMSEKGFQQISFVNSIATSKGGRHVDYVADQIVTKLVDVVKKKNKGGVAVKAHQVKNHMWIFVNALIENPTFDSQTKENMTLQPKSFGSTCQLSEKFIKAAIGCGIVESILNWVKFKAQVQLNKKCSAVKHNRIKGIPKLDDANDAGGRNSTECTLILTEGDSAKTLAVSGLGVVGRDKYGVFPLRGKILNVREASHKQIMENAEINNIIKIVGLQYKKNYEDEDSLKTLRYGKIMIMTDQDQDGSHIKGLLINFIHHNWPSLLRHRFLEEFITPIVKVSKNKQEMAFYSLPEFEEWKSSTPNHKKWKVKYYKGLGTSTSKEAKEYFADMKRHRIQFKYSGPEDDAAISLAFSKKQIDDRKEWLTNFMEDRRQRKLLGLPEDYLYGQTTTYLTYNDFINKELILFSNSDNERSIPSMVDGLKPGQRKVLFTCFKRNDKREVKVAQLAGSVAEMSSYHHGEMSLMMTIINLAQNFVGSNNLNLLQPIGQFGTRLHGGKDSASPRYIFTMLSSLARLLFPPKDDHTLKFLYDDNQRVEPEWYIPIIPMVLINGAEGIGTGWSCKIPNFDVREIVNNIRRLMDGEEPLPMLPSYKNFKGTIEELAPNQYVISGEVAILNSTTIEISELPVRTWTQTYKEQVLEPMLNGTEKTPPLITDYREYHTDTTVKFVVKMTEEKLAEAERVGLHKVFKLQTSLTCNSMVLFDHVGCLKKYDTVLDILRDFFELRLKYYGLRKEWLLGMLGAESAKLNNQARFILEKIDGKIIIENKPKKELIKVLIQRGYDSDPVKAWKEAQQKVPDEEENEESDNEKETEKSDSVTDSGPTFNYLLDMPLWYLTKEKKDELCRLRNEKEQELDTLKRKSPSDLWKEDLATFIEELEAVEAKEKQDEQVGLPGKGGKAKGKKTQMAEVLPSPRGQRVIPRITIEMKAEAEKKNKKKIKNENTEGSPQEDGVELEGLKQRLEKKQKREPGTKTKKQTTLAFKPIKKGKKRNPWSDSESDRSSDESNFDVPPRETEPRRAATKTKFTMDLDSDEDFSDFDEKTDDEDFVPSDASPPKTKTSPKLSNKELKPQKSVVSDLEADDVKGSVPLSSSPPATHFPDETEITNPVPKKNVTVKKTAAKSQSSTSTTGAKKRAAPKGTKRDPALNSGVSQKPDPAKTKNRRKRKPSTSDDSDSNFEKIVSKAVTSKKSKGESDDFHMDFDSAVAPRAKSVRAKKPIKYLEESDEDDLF

Row | SMILES | MIC [1] [µM] | MIC [2] [µM] | IC50 [3] [µM] | pIC50 [3] | MIC [4] [µM] | IC50 [5] [µM] | MIC [6] [µM] | IC50 [7] [µM] | IC50 [8] [µM] | IC50 [9] [µM] | solubility [10] | Stability [11] | IC50 [12] [µM] | Stability [13] | Selectivity Index [14]
1 | O=C(O)c1cn2c3c(c(F)c(F)cc3c1=O)Oc1cc([N+](=O)[O-])ccc1-2 | 0.78 (≈ 0.281 µg/mL) | 12.5 (≈ 4.5 µg/mL) | 15.6 | 4.81 | 200 (≈ 72 µg/mL) | – | – | – | – | – | – | – | – | – | –
2 | Nc1ccc2c(c1)Oc1c(NC3CCCC3)c(F)cc3c(=O)c(C(=O)O)cn-2c13 | 25 (≈ 9.88 µg/mL) | 12.5 (≈ 4.94 µg/mL) | 3.9 | 5.41 | > 200 | – | – | – | – | – | – | – | – | – | –
3 | CCOC(=O)c1cn2c3c(c(N4CCN(C)CC4)c(F)cc3c1=O)Oc1cc([N+](=O)[O-])ccc1-2 | 25 (≈ 11.7 µg/mL) | 50 (≈ 23.4 µg/mL) | 1.95 | 5.71 | > 200 | – | – | – | – | – | – | – | – | – | –
4 | Nc1ccc2c(c1)Oc1c(NC3CCCCC3)c(F)cc3c(=O)c(C(=O)O)cn-2c13 | 25 (≈ 10.2 µg/mL) | 12.5 (≈ 5.12 µg/mL) | 3.9 | 5.41 | > 200 | – | – | – | – | – | – | – | – | – | –
5 | CCCCCCNc1c(F)cc2c(=O)c(C(=O)O)cn3c2c1Oc1cc(N)ccc1-3 | > 200 | > 200 | 15.6 | 4.81 | > 200 | – | – | – | – | – | – | – | – | – | –
6 | Nc1ccc2c(c1)Oc1c(N3CC[C@@H](N)C3)c(F)cc3c(=O)c(C(=O)O)cn-2c13 | 6.25 (≈ 2.48 µg/mL) | 12.5 (≈ 4.95 µg/mL) | 0.48 to 0.97 | 6.14 | – | > 63.1 | > 63.1 | – | – | – | – | – | – | – | –
7 | CN1CCN(c2c(F)cc3c(=O)c(C(=O)O)cn4c3c2Oc2cc([N+](=O)[O-])ccc2-4)CC1 | 1.56 (≈ 0.687 µg/mL) | 0.78 (≈ 0.344 µg/mL) | 1.95 | 5.71 | 100 (≈ 44 µg/mL) | 95 | 19 (≈ 8.37 µg/mL) | 62.5 to 125 | 31.2 | – | – | – | – | – | –
8 | CN1CCN(c2c(F)cc3c(=O)c(C(=O)O)cn4c3c2Oc2cc(N)ccc2-4)CC1 | – | – | 0.48 | 6.32 | – | – | – | 15.6 to 31.2 | 15.6 | 3.9 to 7.8 | – | – | – | – | –
9 | Nc1ccc2c(c1)Oc1c(N3CCNCC3)c(F)cc3c(=O)c(C(=O)O)cn-2c13 | 0.39 (≈ 0.155 µg/mL) | – | 0.24 | 6.62 | > 200 | > 126 | – | 7.8 to 15.6 | 7.8 | 1.95 to 3.9 | – | – | – | – | –
10 | O=C(O)c1cn2c3c(c(F)c(F)cc3c1=O)Oc1cc([N+](=O)[O-])c(Cl)cc1-2 | 0.39 (≈ 0.154 µg/mL) | 3.12 (≈ 1.23 µg/mL) | 31.2 | 4.51 | 50 (≈ 19.7 µg/mL) | > 127 | 29 (≈ 11.4 µg/mL) | 62.5 | 31.2 | – | – | – | – | – | –
11 | CCOC(=O)c1cn2c3c(c(F)c(F)cc3c1=O)Oc1cc(C#N)ccc1-2 | > 200 | 200 (≈ 73.7 µg/mL) | 31.2 | 4.51 | > 200 | – | – | – | – | – | – | – | – | – | –
12 | CCOC(=O)c1cn2c3c(c(F)c(F)cc3c1=O)Oc1cc(C(F)(F)F)ccc1-2 | > 200 | > 200 | 125 to 250 | 3.6 | > 200 | – | – | – | – | – | – | – | – | – | –
13 | Nc1ccc2c(c1)Oc1c(NCCc3ccccc3)c(F)cc3c(=O)c(C(=O)O)cn-2c13 | 50 (≈ 21.6 µg/mL) | 25 to 50 (≈ 10.8 to 21.6 µg/mL) | 3.9 | 5.41 | > 200 | – | – | – | – | – | – | – | – | – | –
14 | Nc1ccc2c(c1)Oc1c(N3CC[C@H](N)C3)c(F)cc3c(=O)c(C(=O)O)cn-2c13 | 1.56 (≈ 0.618 µg/mL) | 6.25 (≈ 2.48 µg/mL) | 0.48 to 0.97 | 6.14 | > 200 | > 63.1 | – | – | – | – | – | – | – | – | –
15 | Nc1ccc2c(c1)Oc1c(F)c(F)cc3c(=O)c(C(=O)O)cn-2c13 | 0.78 to 1.56 (≈ 0.258 to 0.515 µg/mL) | – | 1.95 | 5.71 | > 200 | – | – | > 125 | 31.3 | > 500 | Insoluble | Stable | 0.8 to 2 | Stable | –
16 | N#Cc1ccc2c(c1)Oc1c(F)c(F)cc3c(=O)c(C(=O)O)cn-2c13 | 200 (≈ 68 µg/mL) | > 200 | 31.2 | 4.51 | > 200 | – | – | – | – | – | – | – | – | – | –
17 | Nc1ccc2c(c1)Oc1c(NC34CC5CC(CC(C5)C3)C4)c(F)cc3c(=O)c(C(=O)O)cn-2c13 | 3.12 (≈ 1.44 µg/mL) | 12.5 (≈ 5.77 µg/mL) | 3.9 to 7.8 | 5.23 | > 200 | 30.7 | 38.4 (≈ 17.7 µg/mL) | – | – | – | – | – | – | – | 0.8
18 | CC(C)(C)OC(=O)N[C@H]1CCN(c2c(F)cc3c(=O)c(C(=O)O)cn4c3c2Oc2cc(N)ccc2-4)C1 | – | 12.5 (≈ 6.21 µg/mL) | 3.9 | 5.41 | > 200 | – | – | – | – | – | – | – | – | – | –
19 | Nc1ccc2c(c1)Oc1c(NCCN3CCOCC3)c(F)cc3c(=O)c(C(=O)O)cn-2c13 | 0.78 (≈ 0.344 µg/mL) | 1.56 (≈ 0.687 µg/mL) | – | – | > 200 | 43 | 21.6 (≈ 9.51 µg/mL) | 15.6 to 31.2 | 7.8 to 15.6 | – | – | – | – | – | –
20 | N[C@H]1CCN(c2c(F)cc3c(=O)c(C(=O)O)cn4c3c2Oc2cc([N+](=O)[O-])ccc2-4)C1 | 1.56 (≈ 0.665 µg/mL) | 0.78 (≈ 0.333 µg/mL) | 0.48 | 6.32 | > 200 | > 50 | > 50 | 3.9 | 7.8 | 1.95 to 3.9 | – | – | – | – | –
21 | CC(=O)c1ccc2c(c1)Oc1c(F)c(F)cc3c(=O)c(C(=O)O)cn-2c13 | > 200 | > 200 | 15.6 | 4.81 | > 200 | – | – | – | – | – | – | – | – | – | –
22 | CC(=O)Nc1ccc2c(c1)Oc1c(F)c(F)cc3c(=O)c(C(=O)O)cn-2c13 | > 200 | > 200 | 7.8 | 5.11 | > 200 | – | – | – | – | – | – | – | – | – | –
23 | Nc1ccc2c(c1)Oc1c(N3CCC(N4CCCCC4)CC3)c(F)cc3c(=O)c(C(=O)O)cn-2c13 | 0.39 to 0.78 (≈ 0.187 to 0.373 µg/mL) | 1.56 (≈ 0.746 µg/mL) | 0.48 | – | > 200 | 24.4 | 2.5 (≈ 1.2 µg/mL) | 15.6 | 3.9 | – | – | – | – | – | –
24 | CCOC(=O)c1cn2c3c(c(F)c(F)cc3c1=O)Oc1cc([N+](=O)[O-])ccc1-2 | 50 (≈ 19.4 µg/mL) | 25 (≈ 9.71 µg/mL) | 15.6 | 4.81 | > 200 | – | – | – | – | – | – | – | – | – | –
25 | CC1CCN(c2c(F)cc3c(=O)c(C(=O)O)cn4c3c2Oc2cc(N)ccc2-4)CC1 | 3.12 (≈ 1.28 µg/mL) | 0.78 (≈ 0.319 µg/mL) | 3.9 | 5.41 | > 200 | – | – | – | – | – | – | – | – | – | –
26 | O=C(O)c1cn2c3c(c(F)c(F)cc3c1=O)Oc1cc(C(F)(F)F)ccc1-2 | > 200 | 25 (≈ 9.58 µg/mL) | 125 to 250 | 3.61 | > 200 | – | – | – | – | – | – | – | – | – | –
27 | O=C(O)c1cn2c3c(c(N4CCNCC4)c(F)cc3c1=O)Oc1cc([N+](=O)[O-])ccc1-2 | > 200 | > 200 | 3.9 | 5.41 | > 200 | – | – | – | – | – | – | – | – | – | –
28 | Nc1ccc2c(c1)Oc1c(N3CCOCC3)c(F)cc3c(=O)c(C(=O)O)cn-2c13 | 0.19 to 0.39 (≈ 0.0755 to 0.155 µg/mL) | 0.19 (≈ 0.0755 µg/mL) | 0.97 | 6.01 | > 200 | 24.7 | 3.5 (≈ 1.39 µg/mL) | 7.8 | – | – | – | – | – | – | –
